Results from ChEMBL document CHEMBL3525987, “Assessment of exposure of metabolites in preclinical species and humans at steady state from the single-dose radiolabeled absorption, distribution, metabolism, and excretion studies: a case study” (Drug Metab Dispos, 2012).

Columns and labels:
[1] = system: Canis familiaris; assay: Drug level in beagle dog plasma treated with [14C]lixivaptan at 10 mg/kg, po administered as single dose measured after 2 hrs by liquid scintillation counting; type: ADME, organism-based, Canis lupus familiaris; set-up: dose 10 mg/kg, dosed compound name [14C]lixivaptan, route oral; conditions: in vivo
Procedure, shortened: (§1)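 Four male beagles fasted 18 h were gavaged once with [14C]lixivaptan at 10 mg/kg (2 ml/kg). The 5.0 mg/ml suspension was in deionized water with pluronic F68 (1.04 µCi/mg). Jugular K2EDTA plasma was taken at 2, 8 and 24 h and extracted twice with 2 volumes of acetonitrile. Profiling used C18 radio-HPLC (ammonium formate/acetonitrile gradient) with on-line flow scintillation detection. Each peak is reported as percent of plasma radioactivity.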

[2] = system: Canis familiaris; assay: Drug level in beagle dog plasma treated with [14C]lixivaptan at 10 mg/kg, po administered as single dose measured after 8 hrs by liquid scintillation counting; type: ADME, organism-based, Canis lupus familiaris; set-up: dose 10 mg/kg, dosed compound name [14C]lixivaptan, route oral; conditions: in vivo; procedure, shortened: as §1
[3] = system: Canis familiaris; assay: Drug level in beagle dog plasma treated with [14C]lixivaptan at 10 mg/kg, po administered as single dose measured after 24 hrs by liquid scintillation counting; type: ADME, organism-based, Canis lupus familiaris; set-up: dose 10 mg/kg, dosed compound name [14C]lixivaptan, route oral; conditions: in vivo; procedure, shortened: as §1
[4] = system: Rattus norvegicus; assay: Toxicity in male Sprague-Dawley rat treated with [14C]lixivaptan at 10 mg/kg, po administered as single dose via gavage; type: organism-based; set-up: dose 10 mg/kg, dosed compound name [14C]lixivaptan, route oral; conditions: in vivo
[5] = system: Rattus norvegicus; assay: Toxicity in female Sprague-Dawley rat treated with [14C]lixivaptan at 10 mg/kg, po administered as single dose via gavage; type: organism-based; set-up: dose 10 mg/kg, dosed compound name [14C]lixivaptan, route oral; conditions: in vivo
[6] = system: Canis familiaris; assay: Toxicity in beagle dog treated with [14C]lixivaptan at 10 mg/kg, po administered as single dose via gavage; type: organism-based, Canis lupus familiaris; set-up: dose 10 mg/kg, dosed compound name [14C]lixivaptan, route oral; conditions: in vivo
[7] = system: Rattus norvegicus; assay: Drug level in male Sprague-Dawley rat plasma treated with [14C]lixivaptan at 10 mg/kg, po administered as single dose via gavage measured after 1 hr by liquid scintillation counting; type: ADME, organism-based; set-up: dose 10 mg/kg, dosed compound name [14C]lixivaptan, route oral; conditions: in vivo
Procedure, shortened: (§2)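 Single oral gavage of [14C]drug (10 mg/kg, 10 ml/kg) as suspension in deionized water with pluronic F68, ~29.8 µCi/mg; SD rats fasted 18 h, fed 4 h post-dose. Blood by cardiac puncture under isoflurane, 3 rats/time/gender, into K2EDTA at 1, 8, 24 h; plasma extracted twice with 2 vol acetonitrile, radio-HPLC on C18 with flow radioactivity detection, expressed as % plasma radioactivity.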

[8] = system: Rattus norvegicus; assay: Drug level in female Sprague-Dawley rat plasma treated with [14C]lixivaptan at 10 mg/kg, po administered as single dose via gavage measured after 1 hr by liquid scintillation counting; type: ADME, organism-based; set-up: dose 10 mg/kg, dosed compound name [14C]lixivaptan, route oral; conditions: in vivo
Procedure, shortened: (§3)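 Sprague-Dawley rats (9/gender) were fasted 18 h and gavaged once with [14C]lixivaptan at 10 mg/kg (10 ml/kg), about 29.8 µCi/mg, suspended in deionized water with pluronic F68. Plasma came by cardiac puncture under isoflurane at 1, 8 and 24 h (3/gender/time) and was extracted twice with 2 volumes of acetonitrile. C18 radio-HPLC with a flow scintillation detector gave percent of plasma radioactivity per peak.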

[9] = system: Rattus norvegicus; assay: Drug level in female Sprague-Dawley rat plasma treated with [14C]lixivaptan at 10 mg/kg, po administered as single dose via gavage measured after 8 hrs by liquid scintillation counting; type: ADME, organism-based; set-up: dose 10 mg/kg, dosed compound name [14C]lixivaptan, route oral; conditions: in vivo; procedure, shortened: as §2
[10] = system: Rattus norvegicus; assay: Drug level in female Sprague-Dawley rat plasma treated with [14C]lixivaptan at 10 mg/kg, po administered as single dose via gavage measured after 24 hrs by liquid scintillation counting; type: ADME, organism-based; set-up: dose 10 mg/kg, dosed compound name [14C]lixivaptan, route oral; conditions: in vivo; procedure, shortened: as §3
[11] = system: Homo sapiens; assay: AUC (0 to 24 hrs) in human treated with [14C]lixivaptan at 100 mg, po administered as single dose; type: ADME, organism-based, Plasma; set-up: time < 24 hr, dose 100 mg, route oral, dosed compound name [14C]lixivaptan; conditions: in vivo
Procedure, shortened: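 Healthy young men fasted 10 h and took one oral dose of [14C]lixivaptan, 100 mg (200 µCi) as two capsules with water, eating 4 h later. Plasma from each subject at 0.5, 2, 4, 8, 12, 24 and 36 h was acetonitrile-extracted and profiled by C18 radio-HPLC (formic acid/acetonitrile gradient) with flow detection. Component concentrations were % of radioactivity × total plasma radioactivity, giving AUC0-24 in ng-equiv.h/ml.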

[12] = system: Canis familiaris; assay: AUC (0 to 24 hrs) in beagle dog treated with [14C]lixivaptan at 10 mg/kg, po administered as single dose; type: ADME, organism-based, Canis lupus familiaris, Plasma; set-up: time < 24 hr, dose 10 mg/kg, dosed compound name [14C]lixivaptan, route oral; conditions: in vivo
[13] = system: Rattus norvegicus; assay: AUC (0 to 24 hrs) in male Sprague-Dawley rat treated with [14C]lixivaptan at 10 mg/kg, po administered as single dose via gavage; type: ADME, organism-based, Plasma; set-up: time < 24 hr, dose 10 mg/kg, dosed compound name [14C]lixivaptan, route oral; conditions: in vivo; procedure, shortened: as §3
[14] = system: Rattus norvegicus; assay: AUC (0 to 24 hrs) in female Sprague-Dawley rat treated with [14C]lixivaptan at 10 mg/kg, po administered as single dose via gavage; type: ADME, organism-based, Plasma; set-up: time < 24 hr, dose 10 mg/kg, dosed compound name [14C]lixivaptan, route oral; conditions: in vivo; procedure, shortened: as §3
[15] = system: Homo sapiens; assay: Cmax in human treated with [14C]lixivaptan at 100 mg, po qd for 7 days; type: ADME, organism-based; set-up: dose 100 mg, route oral, dosed compound name [14C]lixivaptan; conditions: in vivo, 168 h
[16] = system: Homo sapiens; assay: AUC in human treated with [14C]lixivaptan at 100 mg, po qd for 7 days; type: ADME, organism-based, Plasma; set-up: dosed compound name [14C]lixivaptan; conditions: in vivo, 168 h
[17] = system: Homo sapiens; assay: Drug concentration at steady state in human treated with [14C]lixivaptan at 100 mg, po qd for 7 days by LC/MS/MS analysis; type: ADME, organism-based; set-up: dosed compound name Lixivaptan; conditions: in vivo, 168 h
Procedure, shortened: (§4)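 Phase 1 human study with lixivaptan 100 mg orally once daily and blood taken on the final day. Parent and two abundant metabolites were quantified in plasma with a validated LC-MS/MS assay.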

[18] = system: Homo sapiens; assay: AUC at steady state in human treated with [14C]lixivaptan at 100 mg, po qd for 7 days by LC/MS/MS analysis; type: ADME, organism-based, Plasma; set-up: dosed compound name Lixivaptan; conditions: in vivo, 168 h; procedure, shortened: as §4
[19] = Retention time of the compound by HPLC analysis; type: physicochemical; set-up: dosed compound name [14C]lixivaptan
[20] = system: Homo sapiens; assay: Drug level in human plasma treated with [14C]lixivaptan at 100 mg, po administered as single dose measured after 0.5 hrs by liquid scintillation counting; type: ADME, organism-based; set-up: dosed compound name [14C]lixivaptan; conditions: in vivo
Procedure, shortened: (§5)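 Healthy male volunteers fasted ≥10 h, given single oral 100 mg (200 µCi) [14C]drug as two 50-mg capsules with 250 ml water. Plasma (from ~50 ml blood) at 0.5, 2, 4, 8, 12, 24, 36 h, profiled per subject. Acetonitrile extraction, C18 radio-HPLC with 0.2% formic acid acetonitrile/water gradient, on-line radioactivity detection as % plasma radioactivity; ng-equiv/ml from % × total radioactivity.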

[21] = system: Homo sapiens; assay: Drug level in human plasma treated with [14C]lixivaptan at 100 mg, po administered as single dose measured after 2 hrs by liquid scintillation counting; type: ADME, organism-based; set-up: dosed compound name [14C]lixivaptan; conditions: in vivo; procedure, shortened: as §5
[22] = system: Homo sapiens; assay: Drug level in human plasma treated with [14C]lixivaptan at 100 mg, po administered as single dose measured after 4 hrs by liquid scintillation counting; type: ADME, organism-based; set-up: dosed compound name [14C]lixivaptan; conditions: in vivo; procedure, shortened: as §5
[23] = system: Homo sapiens; assay: Drug level in human plasma treated with [14C]lixivaptan at 100 mg, po administered as single dose measured after 8 hrs by liquid scintillation counting; type: ADME, organism-based; set-up: dosed compound name [14C]lixivaptan; conditions: in vivo; procedure, shortened: as §5
[24] = system: Homo sapiens; assay: Drug level in human plasma treated with [14C]lixivaptan at 100 mg, po administered as single dose measured after 12 hrs by liquid scintillation counting; type: ADME, organism-based; set-up: dosed compound name [14C]lixivaptan; conditions: in vivo; procedure, shortened: as §5
[25] = system: Homo sapiens; assay: Drug level in human plasma treated with [14C]lixivaptan at 100 mg, po administered as single dose measured after 24 hrs by liquid scintillation counting; type: ADME, organism-based; set-up: dosed compound name [14C]lixivaptan; conditions: in vivo; procedure, shortened: as §5
[26] = system: Homo sapiens; assay: Drug level in human plasma treated with [14C]lixivaptan at 100 mg, po administered as single dose measured after 36 hrs by liquid scintillation counting; type: ADME, organism-based; set-up: dosed compound name [14C]lixivaptan; conditions: in vivo; procedure, shortened: as §5
[27] = system: Rattus norvegicus; assay: Drug level in male Sprague-Dawley rat plasma treated with [14C]lixivaptan at 10 mg/kg, po administered as single dose via gavage measured after 8 hrs by liquid scintillation counting; type: ADME, organism-based; set-up: dose 10 mg/kg, dosed compound name [14C]lixivaptan, route oral; conditions: in vivo; procedure, shortened: as §2
[28] = system: Rattus norvegicus; assay: Drug level in male Sprague-Dawley rat plasma treated with [14C]lixivaptan at 10 mg/kg, po administered as single dose via gavage measured after 24 hrs by liquid scintillation counting; type: ADME, organism-based; set-up: dose 10 mg/kg, dosed compound name [14C]lixivaptan, route oral; conditions: in vivo; procedure, shortened: as §2

Compound recovery [1] [%]	Compound recovery [2] [%]	Compound recovery [3] [%]	Compound recovery [7] [%]	Compound recovery [8] [%]	Compound recovery [9] [%]	Compound recovery [10] [%]	AUC [11] [ng.Eq.hr/ml]	Cmax [15] [ng/mL]	Retention_time [19] [min]	Compound recovery [20] [%]	Compound recovery [21] [%]	Compound recovery [22] [%]	Compound recovery [23] [%]	Compound recovery [24] [%]	Compound recovery [25] [%]	Compound recovery [26] [%]	Structure (SMILES)	Activity [4]	Activity [5]	Activity [6]	also measured
19.4	11.1	3.9	5.4	36.2	25.2	2.6											Cc1ccc(F)cc1C(=O)Nc1ccc(C(=O)N2CC3C=CC(=O)N3Cc3ccccc32)c(Cl)c1 (stereo not given)	Non-toxic	Non-toxic	Non-toxic	
15.3	29.7	38.7	58.5	9	42.4	97.4	5180	278	24.5	1.5	12.6	19.6	28.4	30.1	38.8	35.2	Cc1ccc(F)cc1C(=O)Nc1ccc(C(=O)Nc2ccccc2C(=O)O)c(Cl)c1	Non-toxic	Non-toxic	Non-toxic	AUC [12]: 22400 ng.Eq.hr/ml; AUC [13]: 32100 ng.Eq.hr/ml; AUC [14]: 11100 ng.Eq.hr/ml; AUC [16]: 5180 ng·h/mL; Css [17]: 658 ng/mL; AUCss [18]: 6610 ng·h/mL; Compound recovery [27]: 73.9%; Compound recovery [28]: 67.8%
							2680	290	23.3	4.1	16.5	16.8	12.2	11.2	11	7.6	Cc1ccc(F)cc1C(=O)Nc1ccc(C(=O)Nc2ccccc2Cn2cccc2C(=O)O)c(Cl)c1	Non-toxic	Non-toxic	Non-toxic	AUC [16]: 2680 ng·h/mL; Css [17]: 454 ng/mL; AUCss [18]: 3040 ng·h/mL
									25.2	2.7	2.2	2.4	2.1	1.6	4.2	3.8	Cc1ccc(F)cc1C(=O)Nc1ccc(C(=O)N2Cc3cccn3C(O)c3ccccc32)c(Cl)c1 (stereo not given)				
							268		20.2	0.6	1.5	2.5	2.4	2.1	2.1		Cc1ccc(F)cc1C(=O)Nc1ccc(C(=O)N2C=C3CCC(=O)N3Cc3ccccc32)c(Cl)c1				
